Reference: ChEMBL document CHEMBL4715691, “Synthesis of Triphenylethylene Bisphenols as Aromatase Inhibitors That Also Modulate Estrogen Receptors” (J Med Chem, 2016)

Assays:
[1] = molecular target: Estrogen receptor beta (Homo sapiens) (UniProt Q92731); experiment: Displacement of ES2 from recombinant human ER-beta at 100 uM incubated for 2 hrs by fluorescence based assay relative to control
How it was run: (§1)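 Fluorescence polarization competition: test compound at 100 μM, 9 nM ES2 with 20 nM recombinant human ER-β in ES2 screening buffer (100 mM potassium phosphate, 100 µg/mL BGG, 0.02% NaN₃). Incubated 2 h protected from light, ex/em 485/530. Percent of remaining polarization versus vehicle control. Means of at least three experiments.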

[2] = molecular target: T1, Estrogen receptor (Homo sapiens) (UniProt P03372); experiment: Displacement of ES2 from recombinant human ER-alpha at 100 uM incubated for 2 hrs by fluorescence based assay relative to control
T1 sequence (whole entry): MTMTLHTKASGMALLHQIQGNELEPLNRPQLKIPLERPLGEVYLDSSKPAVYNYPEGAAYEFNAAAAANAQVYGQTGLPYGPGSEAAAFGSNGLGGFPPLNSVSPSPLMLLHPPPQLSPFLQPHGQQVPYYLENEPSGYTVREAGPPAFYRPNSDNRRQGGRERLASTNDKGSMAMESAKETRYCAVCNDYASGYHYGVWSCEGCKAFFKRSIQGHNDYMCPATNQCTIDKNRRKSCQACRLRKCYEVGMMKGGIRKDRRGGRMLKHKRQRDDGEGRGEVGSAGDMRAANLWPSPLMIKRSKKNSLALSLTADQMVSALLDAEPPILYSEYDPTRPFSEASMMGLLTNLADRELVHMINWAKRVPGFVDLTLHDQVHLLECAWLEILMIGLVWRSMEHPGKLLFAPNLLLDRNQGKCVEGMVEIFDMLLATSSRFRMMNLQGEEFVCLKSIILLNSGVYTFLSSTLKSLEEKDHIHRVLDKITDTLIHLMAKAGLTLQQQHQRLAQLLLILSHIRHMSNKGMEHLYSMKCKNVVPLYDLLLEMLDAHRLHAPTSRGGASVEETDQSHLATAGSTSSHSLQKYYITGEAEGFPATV
How it was run: as §1, with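 “30” for “20”, “ER-α” for “ER-β”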

[3] = tested on: MCF7; experiment: Selective estrogen receptor modulator activity in human MCF7 cells assessed as E2-induced progesterone receptor mRNA expression level at 1 uM incubated for 24 hrs by real time PCR analysis (reference value: 100%); assay type: cell-based; details: filed as modulator
How it was run: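 MCF-7 cells grown in MEM with 10% FBS, then held 72 h in charcoal-stripped FBS. […] Genomic DNA removed, RNA extracted, PGR mRNA measured by real-time PCR (40 cycles) from Ct values.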

[4] = tested on: MCF7; experiment: Antagonist activity at estrogen receptor in human MCF7 cells assessed as E2-induced progesterone receptor mRNA expression level at 1 uM incubated for 24 hrs by real time PCR analysis (reference value: 100%); assay type: cell-based; design: scale not given: the % may be the effect or the level left; details: filed as antagonist
How it was run: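 ER-positive MCF-7 cells grown in MEM with 10% FBS, 37 °C, 5% CO2, then preconditioned 72 h in charcoal-stripped FBS. […] RNA extracted after genomic DNA removal; PGR mRNA quantified by real-time PCR from threshold cycle, 40 cycles.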

Sequence of Estrogen receptor beta (Homo sapiens) (Q92731 whole entry): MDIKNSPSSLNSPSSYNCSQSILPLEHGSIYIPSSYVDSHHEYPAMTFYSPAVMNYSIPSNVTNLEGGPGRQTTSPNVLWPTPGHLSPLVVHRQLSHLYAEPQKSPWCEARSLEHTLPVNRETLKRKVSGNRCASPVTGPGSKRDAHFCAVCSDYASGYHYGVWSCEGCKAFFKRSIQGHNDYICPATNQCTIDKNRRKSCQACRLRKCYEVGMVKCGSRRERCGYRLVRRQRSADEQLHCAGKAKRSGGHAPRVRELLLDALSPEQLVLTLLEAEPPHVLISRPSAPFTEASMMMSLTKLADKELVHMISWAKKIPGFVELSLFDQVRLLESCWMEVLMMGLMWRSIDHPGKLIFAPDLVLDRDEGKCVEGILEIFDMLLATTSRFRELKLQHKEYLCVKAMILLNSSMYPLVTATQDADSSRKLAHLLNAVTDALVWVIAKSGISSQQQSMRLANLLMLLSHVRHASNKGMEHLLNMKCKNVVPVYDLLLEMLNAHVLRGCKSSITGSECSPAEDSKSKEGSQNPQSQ

Row | SMILES | inhibition ([1]; filed as modulator) [%] | inhibition ([2]; filed as modulator) [%] | inhibition [1] [%] | inhibition [2] [%] | Activity [3] [%] | Activity [4] [%]
1 | Nc1cccc(C(Cn2ccnc2)=C(c2ccc(O)cc2)c2ccc(O)cc2)c1 | 71 | 60 |  |  |  | 
2 | Oc1ccc(C(=C(Cn2ccnc2)c2cccc(O)c2)c2ccc(O)cc2)cc1 |  |  | 29 | 0 |  | 
3 | Oc1ccc(C(Cn2ccnc2)=C(c2ccc(O)cc2)c2ccc(O)cc2)cc1 | > 90 | > 90 |  |  | 26 | 
4 | CCC(=C(c1ccc(O)cc1)c1ccc(O)cc1)c1ccccc1 | > 90 | 80 |  |  |  | 
5 | Oc1ccc(C(Cn2cncn2)=C(c2ccc(O)cc2)c2ccc(O)cc2)cc1 | 40 | 45 |  |  |  | 
6 | Nc1ccc(C(Cn2cncn2)=C(c2ccc(O)cc2)c2ccc(O)cc2)cc1 |  |  | 2 | 0 |  | 
7 | Oc1ccc(C(Cn2cnnc2)=C(c2ccc(O)cc2)c2ccc(O)cc2)cc1 | > 90 | > 90 |  |  |  | 
8 | CCC(=C(c1ccc(O)cc1)c1ccc(OCCN)cc1)c1ccccc1 |  |  |  |  |  | 33
9 | N#CCC(=C(c1ccc(O)cc1)c1ccc(O)cc1)c1ccc(O)c(F)c1 |  |  | 0 | 0 |  | 
10 | N#CCC(=C(c1ccc(O)cc1)c1ccc(O)cc1)c1ccc(O)cc1 |  |  | 3 | 0 |  | 
11 | Oc1ccc(C(=C(Cn2cnnc2)c2ccc(O)c(F)c2)c2ccc(O)cc2)cc1 |  |  | 0 | 0 |  | 
12 | Oc1ccc(C(=C(Cn2cncn2)c2ccc(O)c(F)c2)c2ccc(O)cc2)cc1 |  |  | 0 | 2 |  | 
13 | N#CCC(=C(c1ccc(O)cc1)c1ccc(O)cc1)c1ccc(N)cc1 |  |  | 0 | 0 |  | 
14 | Nc1ccc(C(Cn2cnnc2)=C(c2ccc(O)cc2)c2ccc(O)cc2)cc1 |  |  | 36 | 13 |  | 
15 | Oc1ccc(C(=C(Cn2cncn2)c2ccccc2)c2ccc(O)cc2)cc1 |  |  | 33 | 12 |  | 
16 | N#CCC(=C(c1ccc(O)cc1)c1ccc(O)cc1)c1ccccc1 | 49 | 56 |  |  |  | 
17 | CC/C(=C(\c1ccc(O)cc1)c1ccc(OCCN(C)C)cc1)c1ccccc1 |  |  |  |  |  | 10
18 | Oc1ccc(C(=C(Cn2ccnc2)c2ccc(O)c(F)c2)c2ccc(O)cc2)cc1 | > 90 | > 90 |  |  | 26 | 
19 | Oc1ccc(C(=C(Cn2ccnc2)c2ccccc2)c2ccc(O)cc2)cc1 | > 90 | > 90 |  |  | 26 | 
20 | Nc1ccc(C(Cn2ccnc2)=C(c2ccc(O)cc2)c2ccc(O)cc2)cc1 | > 90 | > 90 |  |  | 26 | 
